Results taken from ChEMBL document CHEMBL1130354, “Bicyclo[2.2.1]heptane and 6,6-dimethylbicyclo[3.1.1]heptane derivatives: orally active, potent, and selective prostaglandin D2 receptor antagonists” (J Med Chem, 1997).

Experiments:
[1] = organism: Cavia porcellus; test: Dose required to inhibit 50% of antigen-induced increase in intranasal pressure; type: functional; conditions: po
Method in brief: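 Oral dosing of actively sensitized guinea pigs 1 h before antigen challenge; rise in intranasal pressure recorded; dose giving 50% inhibition taken from dose–response data, n = 5–10 animals per point.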

[2] = organism: Cavia porcellus; test: Effect on PGD2-induced increase in vascular permeability in conjunctiva of normal guinea pigs; type: functional
Method in brief: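 Normal guinea pigs; conjunctival microvascular permeability increase induced by topical 0.1% PGD2; dose producing 50% inhibition derived from dose–response data, n = 3–10 animals per point.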

[3] = organism: Cavia porcellus; test: Effect on antigen-induced increase in vascular permeability in conjunctiva of guinea pig which actively sensitized with ovalbumin; type: functional
Method in brief: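 Guinea pigs actively sensitized with ovalbumin, challenged conjunctivally with antigen; increase in conjunctival microvascular permeability measured; ED50 from dose–response data, n = 3–10 animals per point.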

[4] = target: Prostacyclin receptor (Homo sapiens, UniProt P43119); test: Inhibition of cAMP formation by carbacyclin in Prostaglandin I2 receptor (IP) assay; type: functional
Method in brief: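 Platelets (human) preincubated 10 min at 37 °C with graded compound levels plus IBMX, then exposed 2 min to 0.1 μM carbacyclin; cAMP formation inhibition read out; IC50 is mean of two or three measurements.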

[5] = target: T1, Prostaglandin D2 receptor (Homo sapiens, UniProt Q13258); test: Inhibition of cAMP formation evoked by the prostaglandin D2 receptor in human platelets; type: functional
T1 sequence (Q13258 whole entry): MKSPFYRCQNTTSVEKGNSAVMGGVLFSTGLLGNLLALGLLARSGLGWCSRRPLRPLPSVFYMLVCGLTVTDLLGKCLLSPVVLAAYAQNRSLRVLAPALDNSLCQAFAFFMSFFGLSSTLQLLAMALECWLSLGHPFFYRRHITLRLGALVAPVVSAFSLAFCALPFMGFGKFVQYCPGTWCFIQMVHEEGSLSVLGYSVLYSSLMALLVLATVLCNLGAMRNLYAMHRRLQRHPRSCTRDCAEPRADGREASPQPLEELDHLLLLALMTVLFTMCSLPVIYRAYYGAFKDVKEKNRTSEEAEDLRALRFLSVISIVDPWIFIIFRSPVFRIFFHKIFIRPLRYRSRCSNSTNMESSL
Method in brief: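 Human platelets preincubated 10 min at 37 °C with graded compound concentrations in presence of IBMX, then stimulated 2 min with 0.1 μM PGD2; inhibition of cAMP formation measured, IC50 derived.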

[6] = target: T2, Thromboxane A2 receptor (Homo sapiens, UniProt P21731); test: Inhibition of [3H]- (+)-S-145 specific binding to human platelet membranes in TXA2 receptor (TP) assay
T2 sequence (P21731 whole entry): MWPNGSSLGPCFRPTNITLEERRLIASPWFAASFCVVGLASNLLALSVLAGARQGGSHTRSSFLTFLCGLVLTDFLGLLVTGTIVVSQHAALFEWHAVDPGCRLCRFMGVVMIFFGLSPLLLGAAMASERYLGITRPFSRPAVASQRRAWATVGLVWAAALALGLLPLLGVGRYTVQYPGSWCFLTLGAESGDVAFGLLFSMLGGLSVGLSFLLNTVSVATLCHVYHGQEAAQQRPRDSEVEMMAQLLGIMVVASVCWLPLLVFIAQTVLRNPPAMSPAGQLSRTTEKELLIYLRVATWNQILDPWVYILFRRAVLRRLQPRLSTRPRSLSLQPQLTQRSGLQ
Method in brief: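 Membranes from human platelets incubated 60 min at room temperature with 2 nM [3H](+)-S-145 plus graded compound concentrations; specific binding inhibition gives IC50.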

[7] = tested on: Cavia porcellus; test: Inhibition of increase in specific airway resistance by antigen inhalation in conscious guinea pigs (10 mg/kg); type: functional
Method in brief: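 Conscious guinea pigs given compound po 1 h before antigen inhalation; increase in specific airway resistance measured; percent inhibition as mean ± SEM, n = 4–11 animals/group; Student's t-test versus control.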

[8] = tested on: Cavia porcellus; test: Inhibition of antigen-induced increase in intranasal pressure in actively sensitized guinea pigs at 1 mg/kg (iv); type: functional
Method in brief: (§1)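 Actively sensitized guinea pigs; compound given iv 10 min before antigen challenge; antigen-induced rise in intranasal pressure measured, percent inhibition reported as mean ± SEM, n = 5–10/group; Student's t-test versus control.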

[9] = target: T1, Prostaglandin D2 receptor; test: Inhibition of [3H]PGD-2 specific binding to Prostaglandin D2 receptor from human platelet membranes
Method in brief: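 Human platelet membranes incubated 60 min at 4 °C with 5 nM [3H]PGD2 and graded test compound concentrations; inhibition of specific binding measured, IC50 derived.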

[10] = tested on: Cavia porcellus; test: Inhibition of antigen-induced increase in intranasal pressure in actively sensitized guinea pigs at 3 mg/kg (iv); type: functional; method in brief: as §1

Sequence of Prostacyclin receptor (P43119 whole entry): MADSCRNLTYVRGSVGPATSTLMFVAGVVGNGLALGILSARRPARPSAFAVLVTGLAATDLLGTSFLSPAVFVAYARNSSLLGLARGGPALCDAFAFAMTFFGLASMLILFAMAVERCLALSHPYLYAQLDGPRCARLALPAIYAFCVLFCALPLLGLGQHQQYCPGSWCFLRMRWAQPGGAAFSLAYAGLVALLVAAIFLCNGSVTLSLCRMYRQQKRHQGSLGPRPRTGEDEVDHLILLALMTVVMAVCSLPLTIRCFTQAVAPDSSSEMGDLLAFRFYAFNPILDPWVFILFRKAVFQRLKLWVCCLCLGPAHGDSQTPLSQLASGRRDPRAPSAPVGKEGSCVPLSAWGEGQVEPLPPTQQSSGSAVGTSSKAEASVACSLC

SMILES	ED50 [1]	ED50 [2]	ED50 [3]	IC50 [4]	IC50 [5]	IC50 [6]	Inhibition [7]	inhibition in vivo at 1 mg/kg [8]	IC50 [9]	inhibition in vivo at 3 mg/kg [10]
CC1(C)[C@H]2C[C@H](C/C=C\CCCC(=O)O)[C@@H](NC(=O)c3csc4ccc(F)cc34)[C@@H]1C2	1 mg/kg	3.5 mg/kg	8.9 mg/kg	> 10 µM	0.0018 µM	0.43 µM	69%			
CC1(C)[C@H]2C[C@H](C/C=C\CCCC(=O)O)[C@@H](NC(=O)c3csc4ccc(O)cc34)[C@@H]1C2	2.1 mg/kg	0.12 mg/kg	2 mg/kg	> 10 µM	0.001 µM	0.096 µM	70%	78%		
CC1(C)[C@H]2C[C@H](C/C=C\CCCC(=O)O)[C@@H](NC(=O)c3ccc[nH]3)[C@@H]1C2				> 10 µM	0.064 µM	3.1 µM			0.032 µM	
O=C(O)CCC/C=C\C[C@@H]1[C@H]2CC[C@H](C2)[C@H]1NC(=O)c1ccc(/N=N/c2ccccc2)cc1				1.4 µM	> 1 µM				3 µM	
CC1(C)[C@H]2C[C@H](C/C=C\CCCC(=O)O)[C@@H](NC(=O)c3ccc4oc5ccccc5c4c3)[C@@H]1C2				7.5 µM	0.22 µM	0.27 µM			0.032 µM	
CC1(C)[C@H]2C[C@H](C/C=C\CCCC(=O)O)[C@@H](NC(=O)c3cccc4ccsc34)[C@@H]1C2				> 10 µM	0.0056 µM	0.21 µM				
CC1(C)[C@H]2C[C@H](C/C=C\CCCC(=O)O)[C@@H](NC(=O)c3csc4cc(O)ccc34)[C@@H]1C2				> 10 µM		0.41 µM				
O=C(O)CCC/C=C\C[C@@H]1[C@H]2CC[C@H](C2)[C@H]1NS(=O)(=O)c1ccc2oc3ccccc3c2c1	3.5 mg/kg			1.5 µM	0.07 µM	1.7 µM		82%		
COc1cc2c(cc1S(=O)(=O)N[C@@H]1[C@@H]3CC[C@@H](C3)[C@H]1C/C=C\CCCC(=O)O)oc1ccccc12	2.2 mg/kg	1.6 mg/kg	6.6 mg/kg	5.9 µM	0.068 µM	> 10 µM		80%	0.027 µM	
O=C(O)CCC/C=C\C[C@@H]1[C@H]2CC[C@H](C2)[C@H]1NS(=O)(=O)c1ccc2cc(-c3ccccc3)[nH]c2c1	7.2 mg/kg			> 10 µM	0.12 µM	1.2 µM		60%	0.047 µM	
CC1(C)[C@H]2C[C@H](C/C=C\CCCC(=O)O)[C@@H](NC(=O)c3csc4ccccc34)[C@@H]1C2				> 10 µM		0.38 µM				
CC1(C)[C@H]2C[C@H](C/C=C\CCCC(=O)O)[C@@H](NC(=O)c3ccsc3)[C@@H]1C2	5.1 mg/kg	3.5 mg/kg	9.5 mg/kg	> 10 µM	0.038 µM	2.1 µM	15%	77%	1.6 µM	
O=C(O)CCC/C=C\C[C@@H]1[C@H]2CC[C@H](C2)[C@H]1NS(=O)(=O)c1ccc2oc3cc([N+](=O)[O-])ccc3c2c1				4.5 µM	0.25 µM				1.1 µM	
CC1(C)[C@H]2C[C@H](C/C=C\CCCC(=O)O)[C@@H](NS(=O)(=O)c3ccc(/N=N/c4ccccc4)cc3)[C@@H]1C2				3.4 µM	> 1 µM	0.74 µM			1.3 µM	
O=C(O)CCC/C=C\C[C@@H]1[C@H]2CC[C@H](C2)[C@H]1NS(=O)(=O)c1ccc2ccccc2c1				8.9 µM	0.42 µM	0.67 µM		54%	1.2 µM	
O=C(O)CCC/C=C\C[C@@H]1[C@H]2CC[C@H](C2)[C@H]1NS(=O)(=O)c1ccc(/N=N/c2ccccc2)cc1				> 10 µM	0.32 µM	1.3 µM			0.027 µM	
O=C(O)CCC/C=C\C[C@H]1[C@@H]2CC[C@@H](C2)[C@@H]1NS(=O)(=O)c1ccc2ccccc2c1				3.3 µM	> 1 µM	0.00013 µM		6%	4.9 µM	
O=C(O)CCC/C=C\C[C@@H]1[C@H]2CC[C@H](C2)[C@H]1NS(=O)(=O)c1ccc(Oc2ccccc2)cc1				> 10 µM	0.78 µM	1.3 µM		25%	0.72 µM	
CC1(C)[C@H]2C[C@H](C/C=C\CCCC(=O)O)[C@@H](NC(=O)c3ccc(/N=N/c4ccccc4)cc3)[C@@H]1C2				> 10 µM	0.38 µM	0.15 µM			0.54 µM	
CC1(C)[C@H]2C[C@H](C/C=C\CCCC(=O)O)[C@@H](NC(=O)c3ccccc3)[C@@H]1C2				> 10 µM	0.36 µM	0.81 µM			5.2 µM	
O=C(O)CCC/C=C\C[C@@H]1[C@H]2CC[C@H](C2)[C@H]1NS(=O)(=O)c1ccc(-c2ccccc2)cc1				5 µM	0.45 µM	1.1 µM			0.6 µM	39%
O=C(O)CCC/C=C\C[C@@H]1[C@H]2CC[C@H](C2)[C@H]1NS(=O)(=O)c1ccc(C#Cc2ccccc2)cc1				> 10 µM	0.25 µM	0.28 µM		25%	0.0086 µM	
CC1(C)[C@H]2C[C@H](C/C=C\CCCC(=O)O)[C@@H](NS(=O)(=O)c3ccc4oc5ccccc5c4c3)[C@@H]1C2				> 10 µM	> 1 µM	0.24 µM			0.78 µM	
